Tests used:
rTRPV1 [1] = biological target: T1, rTRPV1 (Rattus norvegicus, UniProt O35433); test: ^45Ca^2+ uptake in CHO-rTRPV1 cells; type: cell-based
Outline: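 CHO-rTRPV1 cells (Tet-Off) were induced for about 48 h without tetracycline. They were then exposed for 5 min at 37 °C to DMEM containing BSA (0.25 mg/mL), 45Ca2+ (37 kBq/mL) and increasing test compound. Agonism was referenced to 300 nM capsaicin, and antagonism was tested against 75 nM capsaicin. Cells were washed, lysed in RIPA buffer and scintillation-counted. Each point was the mean of four wells, fitted to the Hill equation.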

hTRPV1 [2] = biological target: T2, hTRPV1 (Homo sapiens, UniProt Q8NER1); conditions: read-out: IC50 reported for hTRPV1; cited from earlier work
hTRPV1 [3] = biological target: T2, hTRPV1; test: ^45Ca^2+ uptake in CHO-hTRPV1 cells; type: cell-based
Outline: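 Tet-Off CHO-hTRPV1 cells at 50–70% confluency were induced 48 h without tetracycline. Assay medium was DMEM with BSA 0.25 mg/mL, 45Ca2+ 37 kBq/mL and increasing ligand concentrations. Antagonism wells also held capsaicin 75 nM; full-agonist reference was capsaicin 300 nM. After 5 min at 37 °C, cells were washed, lysed in RIPA buffer and scintillation-counted. Each point is the mean of four wells, fitted with the Hill equation.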

rTRPV1 [4] = biological target: T1, rTRPV1; test: [^3H]RTX competition binding on CHO cells transfected with rTRPV1; conditions: read-out: binding affinity (Kd), [^3H]RTX as radioligand
Outline: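 A stable Tet-Off CHO line with rat TRPV1 was induced for 48 h in tetracycline-free medium, harvested and pelleted, and pellets were stored at −20 °C. Binding used [3H]RTX (100 pM) plus graded competitor in DPBS with Ca2+/Mg2+ and BSA (0.25 mg/mL), at 37 °C for 60 min. Nonspecific binding was set with 100 nM unlabelled RTX. Membranes were pelleted after glycoprotein addition and scintillation-counted. Parameters came from Hill equation fits.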

hTRPV1 [5] = biological target: T2, hTRPV1; test: [^3H]RTX competition binding on CHO cells transfected with hTRPV1; conditions: read-out: binding affinity (Kd), [^3H]RTX as radioligand
Outline: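 Stable Tet-Off CHO cells expressing human TRPV1 were induced 48 h in tetracycline-free medium, harvested and pelleted. Assay mix: DPBS with Ca2+/Mg2+, BSA 0.25 mg/mL, [3H]RTX 100 pM and varying competitor concentrations; 100 nM unlabelled RTX defined nonspecific binding. Incubation 60 min at 37 °C, ice-cooled, glycoprotein added, membranes pelleted by centrifugation. Pellets and supernatant were scintillation-counted and Ki fitted with the Hill equation.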

TRPV1 receptor [6] = test: Biodistribution in NMRI mice pretreated with BCTC or SB366791; type: in vivo; conditions: 60 min p.i.
Outline: (§1)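 Male NMRI mice (32–43 g), either pretreated s.c. 1 h before tracer or TRPV1−/−. Tracer was diluted in saline (<10% ethanol) and ~9.25 MBq given via lateral tail vein under pentobarbital (60 mg/kg i.p.) or isoflurane (2% in O2). Mice were decapitated at 2, 10 or 60 min (n=4 per time point). Tissues and blood were weighed and gamma-counted, and trigeminal nerve-to-blood activity ratios calculated. Values are mean ± SEM.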

TRPV1 receptor [7] = test: Biodistribution in TRPV1^-/- mice; type: in vivo; conditions: 60 min p.i.
Outline: as §1

[8] = Biodistribution in control NMRI mice; type: in vivo; conditions: for % ID / % ID/g: control mice i.v.
Outline: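 Male NMRI mice (32–43 g) under pentobarbital (60 mg/kg i.p.) or isoflurane (2% in oxygen) received about 9.25 MBq of radiotracer in saline via a lateral tail vein. They were decapitated at 2, 10 or 60 min p.i. (n=4 per time point). Organs and blood were dissected, weighed and gamma-counted. %ID was organ cpm over total recovered cpm. Blood mass was taken as 7% of body mass.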

[9] = Plasma radiometabolites in mice; type: in vivo; conditions: mouse plasma
[10] = Brain radiometabolites in mice; type: in vivo; conditions: mouse brain
[11] = Distribution coefficient n-octanol/phosphate buffer pH 7.4; type: physicochemical; conditions: 1-octanol / 0.025 M phosphate buffer pH 7.4
Outline: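 HPLC-purified radiotracer (~37 MBq/mL in saline) was added to equal volumes of n-octanol and 0.025 M sodium phosphate buffer pH 7.4 (n=8). Tubes were vortexed for 1 min at room temperature and centrifuged at 3000 rpm for 10 min. Phase aliquots were weighed and gamma-counted. D was calculated as cpm/mL octanol over cpm/mL buffer, with volumes derived from mass and phase density.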

[12] = read-out: antagonist activity (Ki), capsaicin 75 nM
[13] = control mice, pentobarbital, i.v.

T1 sequence (O35433 whole entry): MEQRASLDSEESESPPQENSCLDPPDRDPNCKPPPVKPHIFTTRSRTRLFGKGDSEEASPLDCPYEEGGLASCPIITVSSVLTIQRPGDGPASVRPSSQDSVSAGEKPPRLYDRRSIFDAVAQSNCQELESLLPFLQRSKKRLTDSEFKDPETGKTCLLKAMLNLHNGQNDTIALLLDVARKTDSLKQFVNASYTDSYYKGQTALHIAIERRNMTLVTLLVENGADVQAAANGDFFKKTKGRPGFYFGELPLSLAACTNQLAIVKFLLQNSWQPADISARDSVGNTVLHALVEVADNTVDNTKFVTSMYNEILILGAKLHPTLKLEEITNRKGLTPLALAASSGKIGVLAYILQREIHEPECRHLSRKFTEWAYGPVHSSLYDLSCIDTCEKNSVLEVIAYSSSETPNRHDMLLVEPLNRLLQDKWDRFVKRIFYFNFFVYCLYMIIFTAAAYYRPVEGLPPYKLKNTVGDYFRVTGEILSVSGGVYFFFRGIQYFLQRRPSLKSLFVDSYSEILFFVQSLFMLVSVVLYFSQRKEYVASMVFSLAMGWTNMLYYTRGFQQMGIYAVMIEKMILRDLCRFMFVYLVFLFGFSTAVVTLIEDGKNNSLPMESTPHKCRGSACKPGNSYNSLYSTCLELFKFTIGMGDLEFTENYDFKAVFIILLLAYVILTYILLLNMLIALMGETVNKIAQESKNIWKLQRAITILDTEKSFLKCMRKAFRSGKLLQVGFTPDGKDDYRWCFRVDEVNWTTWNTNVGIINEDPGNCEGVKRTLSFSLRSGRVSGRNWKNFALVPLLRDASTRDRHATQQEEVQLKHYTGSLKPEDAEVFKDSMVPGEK
T2 sequence (Q8NER1 whole entry): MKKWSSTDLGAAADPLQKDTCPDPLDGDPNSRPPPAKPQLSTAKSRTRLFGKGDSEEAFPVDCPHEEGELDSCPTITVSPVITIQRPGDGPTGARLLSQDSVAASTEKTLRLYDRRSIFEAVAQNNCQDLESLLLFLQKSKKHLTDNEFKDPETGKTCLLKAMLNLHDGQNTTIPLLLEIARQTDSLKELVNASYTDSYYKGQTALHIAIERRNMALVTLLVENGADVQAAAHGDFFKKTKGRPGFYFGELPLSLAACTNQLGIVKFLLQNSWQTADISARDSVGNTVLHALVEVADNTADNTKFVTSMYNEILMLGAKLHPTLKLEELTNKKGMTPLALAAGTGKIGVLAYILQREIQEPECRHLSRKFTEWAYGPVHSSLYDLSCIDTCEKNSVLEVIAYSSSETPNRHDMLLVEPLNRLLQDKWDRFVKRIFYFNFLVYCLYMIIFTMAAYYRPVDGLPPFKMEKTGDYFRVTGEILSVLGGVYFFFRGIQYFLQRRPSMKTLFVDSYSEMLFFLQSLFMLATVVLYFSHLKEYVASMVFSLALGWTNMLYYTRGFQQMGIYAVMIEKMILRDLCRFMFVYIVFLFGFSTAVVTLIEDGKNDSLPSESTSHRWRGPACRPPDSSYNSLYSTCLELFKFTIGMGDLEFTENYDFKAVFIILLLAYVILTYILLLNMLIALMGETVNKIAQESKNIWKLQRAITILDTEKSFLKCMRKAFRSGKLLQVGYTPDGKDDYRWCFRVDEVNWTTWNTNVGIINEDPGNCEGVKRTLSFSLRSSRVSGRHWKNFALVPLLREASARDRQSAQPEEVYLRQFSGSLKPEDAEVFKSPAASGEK

COc1cccc(NC(=O)/C=C/c2ccc(Cl)cc2)c1 [SB366791, N-(3-methoxyphenyl)-4-chlorocinnamide]
agonist effects (rTRPV1 [1]; agonism assay): No agonist effects were observed
Ki (rTRPV1 [1]; [12]): 0.334 ± 0.017 µM
IC50 (hTRPV1 [2]): 0.0057 µM
agonist effects (hTRPV1 [3]; agonism assay): No agonist effects were observed
Ki (hTRPV1 [3]; [12]): 0.197 ± 0.017 µM
Kd (rTRPV1 [4]): 0.78 ± 0.14 µM
Kd (hTRPV1 [5]): 0.28 ± 0.056 µM

[11CH3]Oc1cccc(NC(=O)/C=C/c2ccc(Cl)cc2)c1 [[^11C]SB366791]
trigeminal nerve-to-blood activity ratio (TRPV1 receptor [6]; mice pretreated with BCTC 10 mg/kg s.c. 1 h before tracer): 1.0
trigeminal nerve-to-blood activity ratio (TRPV1 receptor [6]; mice pretreated with SB366791 10 mg/kg s.c. 1 h before tracer): 1.3
trigeminal nerve-to-blood activity ratio (TRPV1 receptor [7]): 0.8
% ID ([8]; Bladder+urine, 2 min p.i.): 0.2±0.1 % ID
% ID ([8]; Bladder+urine, 10 min p.i.): 8.0±2.5 % ID
% ID ([8]; Bladder+urine, 60 min p.i.): 25.9±12.0 % ID
% ID ([8]; Blood, 2 min p.i.): 9.9±1.0 % ID
% ID/g ([8]; Blood, 2 min p.i.): 3.6±0.4 % ID/g
% ID ([8]; Blood, 10 min p.i.): 6.9±0.5 % ID
% ID/g ([8]; Blood, 10 min p.i.): 2.6±0.2 % ID/g
% ID ([8]; Blood, 60 min p.i.): 2.3±0.2 % ID
% ID/g ([8]; Blood, 60 min p.i.): 0.8±0.1 % ID/g
% ID/g ([8]; Bone, 2 min p.i.): 1.5±0.2 % ID/g
% ID/g ([8]; Bone, 10 min p.i.): 1.2±0.4 % ID/g
% ID/g ([8]; Bone, 60 min p.i.): 0.9±0.2 % ID/g
% ID ([8]; Carcass, 2 min p.i.): 44.5±3.6 % ID
% ID ([8]; Carcass, 10 min p.i.): 48.6±2.2 % ID
% ID ([8]; Carcass, 60 min p.i.): 19.3±3.3 % ID
% ID ([8]; Cerebellum, 2 min p.i.): 0.4±0.1 % ID
% ID/g ([8]; Cerebellum, 2 min p.i.): 3.9±0.4 % ID/g
% ID ([8]; Cerebellum, 10 min p.i.): 0.1±0.0 % ID
% ID/g ([8]; Cerebellum, 10 min p.i.): 1.1±0.1 % ID/g
% ID ([8]; Cerebellum, 60 min p.i.): 0.0±0.0 % ID
% ID/g ([8]; Cerebellum, 60 min p.i.): 0.3±0.1 % ID/g
% ID ([8]; Cerebrum, 2 min p.i.): 1.2±0.2 % ID
% ID/g ([8]; Cerebrum, 2 min p.i.): 3.7±0.5 % ID/g
% ID ([8]; Cerebrum, 10 min p.i.): 0.4±0.0 % ID
% ID/g ([8]; Cerebrum, 10 min p.i.): 1.2±0.1 % ID/g
% ID ([8]; Cerebrum, 60 min p.i.): 0.1±0.0 % ID
% ID/g ([8]; Cerebrum, 60 min p.i.): 0.3±0.0 % ID/g
% ID ([8]; Heart, 2 min p.i.): 0.9±0.1 % ID
% ID/g ([8]; Heart, 2 min p.i.): 5.0±1.0 % ID/g
% ID ([8]; Heart, 10 min p.i.): 0.3±0.1 % ID
% ID/g ([8]; Heart, 10 min p.i.): 1.8±0.2 % ID/g
% ID ([8]; Heart, 60 min p.i.): 0.1±0.0 % ID
% ID/g ([8]; Heart, 60 min p.i.): 0.6±0.0 % ID/g
% ID ([8]; Intestines, 2 min p.i.): 8.9±0.6 % ID
% ID ([8]; Intestines, 10 min p.i.): 13.0±1.5 % ID
% ID ([8]; Intestines, 60 min p.i.): 33.8±6.2 % ID
% ID ([8]; Kidneys, 2 min p.i.): 4.5±0.2 % ID
% ID/g ([8]; Kidneys, 2 min p.i.): 7.1±0.8 % ID/g
% ID ([8]; Kidneys, 10 min p.i.): 5.0±1.0 % ID
% ID/g ([8]; Kidneys, 10 min p.i.): 7.9±1.2 % ID/g
% ID ([8]; Kidneys, 60 min p.i.): 1.9±0.4 % ID
% ID/g ([8]; Kidneys, 60 min p.i.): 2.8±0.5 % ID/g
% ID ([8]; Liver, 2 min p.i.): 28.6±2.5 % ID
% ID/g ([8]; Liver, 2 min p.i.): 14.2±2.5 % ID/g
% ID ([8]; Liver, 10 min p.i.): 16.1±1.6 % ID
% ID/g ([8]; Liver, 10 min p.i.): 8.7±1.0 % ID/g
% ID ([8]; Liver, 60 min p.i.): 8.9±3.2 % ID
% ID/g ([8]; Liver, 60 min p.i.): 4.6±2.1 % ID/g
% ID ([8]; Lungs, 2 min p.i.): 1.5±0.4 % ID
% ID/g ([8]; Lungs, 2 min p.i.): 4.5±0.3 % ID/g
% ID ([8]; Lungs, 10 min p.i.): 0.9±0.2 % ID
% ID/g ([8]; Lungs, 10 min p.i.): 2.7±0.1 % ID/g
% ID ([8]; Lungs, 60 min p.i.): 0.5±0.2 % ID
% ID/g ([8]; Lungs, 60 min p.i.): 1.6±1.0 % ID/g
% ID/g ([8]; Muscle, 2 min p.i.): 1.2±0.3 % ID/g
% ID/g ([8]; Muscle, 10 min p.i.): 1.3±0.2 % ID/g
% ID/g ([8]; Muscle, 60 min p.i.): 0.4±0.1 % ID/g
% ID ([8]; Pancreas, 2 min p.i.): 1.1±0.1 % ID
% ID/g ([8]; Pancreas, 2 min p.i.): 5.4±0.9 % ID/g
% ID ([8]; Pancreas, 10 min p.i.): 0.6±0.1 % ID
% ID/g ([8]; Pancreas, 10 min p.i.): 2.7±0.2 % ID/g
% ID ([8]; Pancreas, 60 min p.i.): 0.5±0.2 % ID
% ID/g ([8]; Pancreas, 60 min p.i.): 2.0±0.5 % ID/g
% ID/g ([8]; Skin, 2 min p.i.): 1.3±0.1 % ID/g
% ID/g ([8]; Skin, 10 min p.i.): 2.4±0.3 % ID/g
% ID/g ([8]; Skin, 60 min p.i.): 1.1±0.3 % ID/g
% ID ([8]; Spleen, 2 min p.i.): 0.6±0.2 % ID
% ID/g ([8]; Spleen, 2 min p.i.): 4.0±0.8 % ID/g
% ID ([8]; Spleen, 10 min p.i.): 0.2±0.0 % ID
% ID/g ([8]; Spleen, 10 min p.i.): 2.0±0.2 % ID/g
% ID ([8]; Spleen, 60 min p.i.): 0.2±0.0 % ID
% ID/g ([8]; Spleen, 60 min p.i.): 1.4±0.3 % ID/g
% ID ([8]; Stomach, 2 min p.i.): 1.4±0.2 % ID
% ID ([8]; Stomach, 10 min p.i.): 2.0±0.7 % ID
% ID ([8]; Stomach, 60 min p.i.): 1.8±0.7 % ID
% ID ([8]; Trigeminal nerve, 2 min p.i.): 0.02±0.00 % ID
% ID/g ([8]; Trigeminal nerve, 2 min p.i.): 4.2±0.4 % ID/g
% ID ([8]; Trigeminal nerve, 10 min p.i.): 0.01±0.00 % ID
% ID/g ([8]; Trigeminal nerve, 10 min p.i.): 3.4±0.2 % ID/g
% ID ([8]; Trigeminal nerve, 60 min p.i.): 0.01±0.00 % ID
% ID/g ([8]; Trigeminal nerve, 60 min p.i.): 2.9±0.7 % ID/g
total brain uptake ([8]; control mice, 2 min after injection): 1.6 % ID
total brain uptake ([8]; control mice, 60 min p.i.): 0.1 % ID
SUV in trigeminal nerve, isoflurane versus pentobarbital anaesthesia ([8]; control mice, isoflurane 2% in oxygen compared with pentobarbital 60 mg/kg i.p.): remarkable lower
blood 2 min/60 min ratio [8, 13]: 4.3
trigeminal nerve 2 min/60 min ratio [8, 13]: 1.5
intact tracer in plasma, of recovered radioactivity ([9]; 2 min after i.v. injection): 52.0±3.0%
radiometabolites in plasma ([9]; 2 min p.i.): 48.0%±3.0
radiometabolites in plasma ([9]; 10 min p.i.): 82.4%±1.9
intact tracer in brain, of total recovered radioactivity ([10]; 2 min after injection): 85.6%±3.7
intact tracer in brain, of total recovered radioactivity ([10]; 10 min after injection): 67.2%±0.7
log D [11]: 3.5±0.1
